Measurements reported in ChEMBL document CHEMBL2396602, “Discovery of N-(4'-(indol-2-yl)phenyl)sulfonamides as novel inhibitors of HCV replication” (Bioorg Med Chem Lett, 2013).
Active and inactive are the calls of the source. No cut-off for these calls is given here.

Key:
[1] = Cytotoxicity against human HuH7 cells after 2 days by MTS assay; type: cell-based, Huh-7
Procedure, shortened: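 MTS cell proliferation assay run in parallel with the luciferase replicon assay in the same genotype 1b replicon-bearing Huh7 cells (5000 cells/well, 0.5% DMSO final, 37 °C); CC50 derived.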

Hepatitis C virus [2] = assay: Antiviral activity against Hepatitis C virus genotype 1b infected in human HuH7 cells assessed as inhibition of viral replication after 2 days by luciferase reporter gene assay; type: functional, organism-based, Hepacivirus hominis; details: Huh-7, 48 h
Procedure, shortened: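 Huh7 cells carrying a genotype 1b bicistronic HCV replicon plated at 5000 cells/well, kept subconfluent; compound added at 0.5% DMSO final, incubated at 37 °C; luciferase read after 2 days; EC50 from dose response.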

[3] = Volume of distribution at steady state in Sprague-Dawley rat at 1 mg/kg, iv; type: ADME, organism-based; design: dose 1 mg/kg, route intravenous; details: in vivo, read-out: Vdss
Procedure, shortened: (§1)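 Female Sprague–Dawley rats dosed with compound in PEG-300 solution, 3 mg/kg orally or 1 mg/kg intravenously; pharmacokinetic parameters derived from plasma exposure after each route.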

Rattus norvegicus [4] = assay: AUC (0 to infinity) in Sprague-Dawley rat at 3 mg/kg, po; type: ADME, organism-based, Plasma; design: dose 3 mg/kg, route oral, time infinity; details: in vivo; procedure, shortened: as §1
Rattus norvegicus [5] = assay: Oral bioavailability in Sprague-Dawley rat at 3 mg/kg; type: ADME, organism-based; details: in vivo; procedure, shortened: as §1
Hepatitis C virus [6] = assay: Antiviral activity against Hepatitis C virus genotype 1b infected in human HuH7 cells assessed as reduction in HCV RNA after 3 days by RT-PCR analysis; type: functional, organism-based, Hepacivirus hominis; details: Huh-7, 72 h
Procedure, shortened: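 Huh7 cells with a genotype 1b monocistronic replicon seeded at 5000 cells/well; compound at 0.5% DMSO final, 37 °C; cells harvested 3 days after dosing; replicon RNA measured by real-time RT-PCR, normalised to GAPDH RNA.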

[7] = Intrinsic clearance in human liver microsomes at 1 uM by LC/MS analysis; type: ADME, Microsome; details: read-out: CLH
Procedure, shortened: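 Compound at 1 µM incubated with human liver microsomes (0.5 mg/mL protein) for 0, 10, 20, 30 and 60 min with 1 mM EDTA, 3 mM MgCl2, 1.3 mM NADP, 3.3 mM D-glucose-6-phosphate and 1 unit/mL glucose-6-phosphate dehydrogenase.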

Hepacivirus hominis = assay: Inhibition of HCV protease up to 10 uM
[8] = Selectivity index, ratio of CC50 for human HuH7 cells to EC50 for Hepatitis C virus subtype 1b; type: toxicity, cell-based, Huh-7; details: read-out: Ratio CC50/EC50
Procedure, shortened: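 Ratio of CC50 from the MTS assay to EC50 from the luciferase assay, both in genotype 1b bicistronic replicon Huh7 cells run in parallel.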

[9] = Cmax in Sprague-Dawley rat at 3 mg/kg, po; type: ADME, organism-based; design: dose 3 mg/kg, route oral; details: in vivo; procedure, shortened: as §1
[10] = Half life in Sprague-Dawley rat at 1 mg/kg, iv; type: ADME, organism-based; design: dose 1 mg/kg, route intravenous; details: in vivo; procedure, shortened: as §1

SMILES | EC50 (Hepatitis C virus [2]) [µM] | CC50 at 48 h [1] [µM] | further results
N#Cc1c(-c2ccc(NS(=O)(=O)C3CC3)cc2)n(C2CCC2)c2cc(OC(F)F)ccc12 | 0.19 | 20 | –
CCn1c(-c2ccc([S+](C)[O-])cc2)c(C#N)c2ccc(OC)cc21 (configuration not stated) | 4 | 52 | –
COc1ccc(-n2cc([N+](=O)[O-])c3ccc(OC)cc32)cc1 | 50 | – | –
CCn1c(-c2ccc(NC(=O)c3ccccc3)cc2)c(C#N)c2ccc(OC)cc21 | > 100 | > 100 | –
CCn1c(-c2ccc(C(N)=O)cc2)c(C#N)c2ccc(OC)cc21 | 7.8 | > 100 | –
CCn1c(-c2ccc(OC)cc2)c(C#N)c2ccc(OC)cc21 | 4.1 | > 100 | –
CCn1c(-c2ccc(NC(C)=O)cc2)c(C#N)c2ccc(OC)cc21 | 1.3 | 89 | –
CCn1c(-c2ccc(N)cc2)c(C#N)c2ccc(OC)cc21 | 7.7 | 100 | –
CCn1c(-c2ccc(N3CCCS3(=O)=O)cc2)c(C#N)c2ccc(OC)cc21 | 2 | > 50 | –
CCn1c(-c2ccc(NS(=O)(=O)CC)cc2)c(C#N)c2ccc(OC)cc21 | 0.47 | 62 | selectivity ratio [8]: > 130
CCn1c(-c2ccc(NS(=O)(=O)CC)cc2)c(C#N)c2ccc(CO)cc21 | 3.5 | 60 | –
CCn1c(-c2ccc(NS(=O)(=O)C(C)C)cc2)c(C#N)c2ccc(OC)cc21 | 0.65 | 70 | –
CC(C)S(=O)(=O)Nc1ccc(-c2c(C#N)c3ccc(OC(F)F)cc3n2CC2CC2)cc1 | – | 22 | –
CCn1c(-c2ccc(NS(=O)(=O)CC)cc2)c(C#N)c2cc(OC)c(OC)cc21 | 4 | > 100 | –
CCCn1c(-c2ccc(NS(=O)(=O)C3CC3)cc2)c(C#N)c2ccc(OC(F)F)cc21 | 0.25 | > 100 | –
CCOc1ccc(-c2c(C#N)c3ccc(OC)cc3n2CC)cc1 | 3 | > 100 | –
CCn1c(-c2ccc(NS(=O)(=O)CC)cc2)c(C#N)c2ccc(O)cc21 | 2 | 55 | –
CCn1c(-c2ccc(NS(=O)(=O)CC)cc2)c(C#N)c2cc(Cl)ccc21 | 7.5 | 40 | –
CCn1c(-c2ccc(NS(=O)(=O)C3CC3)cc2)c(C#N)c2ccc(OC(F)F)cc21 | 0.1 | 23 | –
CCOc1ccc2c(C#N)c(-c3ccc(NS(=O)(=O)CC)cc3)n(CC)c2c1 | 0.53 | 42 | –
CCn1c(-c2ccc(NS(=O)(=O)C(C)C)cc2)c(C#N)c2ccc(OC(F)F)cc21 | 0.12 | 19 | –
CCn1c(-c2ccc(S(C)(=O)=O)cc2)c(C#N)c2ccc(OC)cc21 | 2.6 | 42 | –
CC(C)n1c(-c2ccc(NS(=O)(=O)C3CC3)cc2)c(C#N)c2ccc(OC(F)F)cc21 | 0.075 | 13 | –
CCn1c(-c2ccc(NS(=O)(=O)CC)cc2)c(C#N)c2ccc(C(F)(F)F)cc21 | 0.36 | 18 | selectivity ratio [8]: 50
CCCS(=O)(=O)Nc1ccc(-c2c(C#N)c3ccc(OC(F)F)cc3n2CC)cc1 | 0.22 | 26 | –
CCOC(=O)Nc1ccc(-c2c(C#N)c3ccc(OC)cc3n2CC)cc1 | 1.3 | 41 | –
CCn1c(-c2ccc(NS(=O)(=O)CC)cc2)c(C#N)c2ccc(OC(F)F)cc21 | 0.29 | 20 | selectivity ratio [8]: 69
CCn1c(-c2ccc(N3CCNS3(=O)=O)cc2)c(C#N)c2ccc(OC)cc21 | 0.9 | 30 | –

The next lines start with results.

EC50 (Hepatitis C virus [2]) [µM] | SMILES | CC50 at 48 h [1] [µM] | further results
7.4 | CCn1c(-c2ccc(NS(=O)(=O)C(C)C)cc2)c(C#N)c2cc(OC)ccc21 | 36 | –
> 11 | CCn1c(-c2ccc(NS(=O)(=O)CC)cc2)c(C#N)c2ccc(C(=O)O)cc21 | > 100 | –
3 | CCn1c(-c2ccc(NS(=O)(=O)CC)cc2)c(C#N)c2ccc(CN3CCOCC3)cc21 | 35 | –
0.2 | CCS(=O)(=O)Nc1ccc(-c2c(C#N)c3ccc(OC(F)F)cc3n2C(C)C)cc1 | 12 | –
9 | CCn1c(-c2ccc(NS(=O)(=O)CC)cc2)c(C#N)c2ccc(C(N)=O)cc21 | 55 | –
0.17 | N#Cc1c(-c2ccc(NS(=O)(=O)C3CC3)cc2)n(CC2CC2)c2cc(OC(F)F)ccc12 | 25 | Vd [3]: 2.2 L/kg; AUC (Rattus norvegicus [4]): 6.8 µM·h; F (Rattus norvegicus [5]): 58%; EC50 (Hepatitis C virus [6]): 0.18 µM; CLint scaled at 1 µM [7]: < 1 mL/min/kg; inhibition (Hepacivirus hominis): inactive; selectivity ratio [8]: 147; Cmax [9]: 770 ng/mL; half-life [10]: 6.3 h
0.59 | CCn1c(-c2ccc(NS(=O)(=O)CC)cc2)c(C#N)c2ccc(OCCF)cc21 | 39 | selectivity ratio [8]: 66
9 | CCn1c(-c2ccc(NS(=O)(=O)CC)cc2)c(C#N)c2ccccc21 | 40 | –
0.3 | CCS(=O)(=O)Nc1ccc(-c2c(C#N)c3ccc(OC(F)F)cc3n2CC2CC2)cc1 | 13 | –
> 51 | CCn1c(-c2ccc(OC)cc2)c([N+](=O)[O-])c2ccc(OC)cc21 | – | –
5 | CCn1c(-c2ccc(NS(=O)(=O)CC)cc2)c(C#N)c2ccc(COC)cc21 | > 100 | –
6.1 | CCn1c(-c2ccc(O)cc2)c(C#N)c2ccc(OC)cc21 | 50 | –
0.17 | CCn1c(-c2ccc(NS(=O)(=O)CC)cc2)c(C#N)c2ccc(OC(F)(F)F)cc21 | 24 | selectivity ratio [8]: 141
0.59 | CCn1c(-c2ccc(NS(=O)(=O)CC)cc2)c(C#N)c2cc(F)ccc21 | 39 | –
3.5 | CCn1c(-c2ccc(NS(=O)(=O)CC)cc2)c(C#N)c2c(Cl)cccc21 | 55 | –
